Screening results deposited in PubChem BioAssay by The Scripps Research Institute Molecular Screening Center.
A selection: hits, their analogues and other compounds. The true share with any hit is near 4.5%.
TAAR1 antag = antagonists of human TAAR1. CHO RD-HGA16 TAAR1, Fluo-8 calcium fluorescence, antagonist. actives 1.5% (n = 360,000). inhibition, % at 3 µM. Q96RJ0;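 active means inhibition above a per-plate cutoff, the mean inhibition of test compounds on that plate plus 3 SD, cut at about 49% in these data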;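 further: 0% = DMSO plus EC80 beta-PEA response and 100% = DMSO alone without agonist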
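System: CHO RD-HGA16 cells bearing hTAAR1. Reagent: EC80 β-phenethylamine stimulus. Schedule: seeding 17-24 h prior, 75-min 37 °C, 30-min RT dye loading. Signal: Fluo-8 intracellular calcium dye fluorescence, real-time kinetic reads. Read-out: % inhibition from peak post-agonist over basal fluorescence ratio. Benchmarks: vehicle wells and EC80 agonist wells. Replicates: n of 1.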
OX1R antag-1 = antagonists of human orexin 1 receptor | actives 0.43% (n = 330,000) | CHO/OX1R cells, Fluo-8 calcium fluorescence, orexin A | inhibition, % at 5 µM | AID 434989;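 active means inhibition above its plate's threshold, mean inhibition of all tested compounds on the plate plus 3 SD, cut at about 37% in these data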;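 further: 0% = orexin A challenge wells and 100% = SB-334867-A antagonist wells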
Target sequence (O43613 whole entry, looked up): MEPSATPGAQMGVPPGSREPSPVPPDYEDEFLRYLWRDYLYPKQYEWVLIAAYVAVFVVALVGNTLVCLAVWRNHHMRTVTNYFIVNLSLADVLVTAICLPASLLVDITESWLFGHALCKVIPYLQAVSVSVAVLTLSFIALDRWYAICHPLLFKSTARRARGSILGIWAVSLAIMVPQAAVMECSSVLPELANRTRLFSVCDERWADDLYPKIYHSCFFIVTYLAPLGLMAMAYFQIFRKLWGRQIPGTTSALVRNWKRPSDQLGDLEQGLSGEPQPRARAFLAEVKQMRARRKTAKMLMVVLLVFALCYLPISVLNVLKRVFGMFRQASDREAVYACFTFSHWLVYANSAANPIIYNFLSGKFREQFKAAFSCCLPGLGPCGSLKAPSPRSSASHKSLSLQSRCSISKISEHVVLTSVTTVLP
CHO parental Ca = counter-screen: ATP calcium response change in parental CHO cells. parental CHO-K1, ATP-induced calcium, Fluo-8 fluorescence. inhibition, % at 5.6 µM. actives 0.63% (n = 330,000). AID 463079;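 active means inhibition above that plate's mean sample inhibition plus 3 SD, cut at about 26% in these data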;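 further: 0% = ATP-challenged DMSO wells and 100% = DMSO wells without ATP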
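Material: parental CHO cells / Compound: single nominal dose of 5.6 µM per compound / Signal: Fluo-8 fluorescence / Replicates: singlicate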
GPR7 antag = blocks human GPR7 receptor signaling. actives 1.1% (n = 290,000). inhibition, % at 4.4 µM. AID 1861. P48145. GPR7-expressing cells, fluorescence antagonist assay; in the data active means inhibition above about 16%, passing the limit was not always enough;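 further: cells stimulated with the agonist NPW; 0% = agonist with vehicle and 100% = vehicle without agonist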
OX1R antag-2 = OX1R (human) antagonism | OX1R-expressing cells, FRET antagonist read-out | O43613 | actives 1.8% (n = 330,000) | inhibition, % at 6.6 µM; in the data active means inhibition mostly above about 38%, no sharp cut-off; inactive means mostly below about 40%;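 further: 0% = agonist challenge alone and 100% = reference antagonist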
TAAR1 agonist = agonists of human TAAR1 | Q96RJ0 | CHO RD-HGA16 TAAR1, Fluo-8 calcium fluorescence; vehicle wells 0%, saturating PEA agonist 100% | activation, % at 3 µM | actives 0.99% (n = 360,000);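 active means activation above the mean activation of all test compounds in the run plus 3 SD, cut at about 38% in these data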
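Test system: RD-HGA16 (CHO) cells co-expressing Gα16 and hTAAR1; dosing: one-point dosing at 3 µM (nominal); timing: 17-24 h seeding, 75 min 37 °C dye, 30 min RT; signal: kinetic Fluo-8 calcium fluorescence; read-out basis: % activation relative to PEA EC100 response; controls: DMSO and PEA EC100; replicates: n 1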
GPR7 antag conf = confirmation of human GPR7 antagonists | inhibition, % at 4.4 µM | actives 52% (n = 2,400) | shares compounds with GPR7 antag | GPR7-expressing cells, calcium fluorescence antagonist mode; in the data active means inhibition above about 24%;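 further: stimulated with the GPR7 agonist NPW; 0% = agonist plus vehicle and 100% = vehicle alone without agonist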
MCHR1 antagonist = antagonizes human MCHR1, a GPR7 antagonist counter-screen; shares compounds with GPR7 antag; MCHR1-expressing cells, fluorescence antagonist assay; inhibition, % at 4.4 µM; actives 62% (n = 2,400); AID 2148; in the data active means inhibition above about 22%;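 further: 0% = vehicle with agonist and 100% = vehicle without agonist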
* = called active by the depositor; nt = no result given.

SMILES	TAAR1 antag	OX1R antag-1	CHO parental Ca	GPR7 antag	OX1R antag-2	TAAR1 agonist	GPR7 antag conf	MCHR1 antagonist
O=C(Cn1nc([N+](=O)[O-])nc1Br)NC(c1ccccc1)c1ccccc1	14	-26	-14	34*	22	3	12	14
CCN1/C(=C/c2ccc3cc(C)ccc3[n+]2CC)Sc2cc(C)c(C)cc21	18	nt	nt	28*	nt	14	30*	14
Cc1ccc(NC(=O)c2noc3c2CCc2ccccc2-3)cc1	20	-23	-8	-11	22	12	nt	nt
Cc1ccc(Cl)cc1N1CCN(CC(=O)Nc2ccc(CN3CCCCC3)cc2)CC1	-3	-5	-11	24*	14	52*	28*	56*
O=C1c2ccccc2C(=O)N1c1ccc(Cl)cc1	nt	-8	-12	-10	14	nt	nt	nt
COc1ccccc1C1CC(c2ccc(Cl)cc2)Nc2ncnn21 (stereo unspecified)	4	-26	6	nt	41	18	nt	15
COc1ccc(C2CC3(CC(C)(C)NC(=S)N3)Oc3cc(O)cc(C)c32)cc1 (stereo unspecified)	2	-14	-21	-7	4	1	nt	nt
CC1(C(=O)Nc2cnc3ccccc3c2)CCN1Cc1ccc2ccccc2c1 (stereo unspecified)	41	nt	nt	nt	nt	3	nt	nt
FC(F)(F)c1nc(-c2ccncc2)ncc1-c1nnnn1-c1ccccc1	5	-10	-23	-7	15	4	nt	nt
Clc1ccc(-n2c(SC/C=C/c3ccccc3)nnc2-c2cccnc2)cc1	7	-16	-26	32*	6	12	27*	21
CC(C)C(C(=O)NCc1ccccc1)N1CCN(CCN2CCOCC2)CC1 (stereo unspecified)	-11	nt	nt	nt	nt	0	nt	nt
O=c1[nH]c2cc3c(cc2cc1CN(Cc1ccco1)C(=S)NCCCN1CCOCC1)OCCO3	11	-40	-15	100*	6	0	4	-3
O=C(c1ccc(N2CCN(C(=O)c3ccccc3Br)CC2)cc1)c1cccc(F)c1	45	8	14	28*	34	8	4	69*
C[C@@H]1CN([C@@H](C)CO)C(=O)CCCn2nncc2CO[C@H]1CN(C)S(=O)(=O)c1ccc(-n2cccn2)cc1	-7	nt	nt	nt	nt	1	nt	nt
O=C(c1ccc(F)cc1)N(NC(=O)C(O)(c1ccccc1)c1ccccc1)c1ccccc1	1	-25	-15	37*	5	5	46*	31*
CCCN(C(=O)CSCc1ccccc1C)c1c(N)n(Cc2ccccc2)c(=O)[nH]c1=O	-6	-11	-5	nt	14	0	nt	nt
O=C(O)CCn1c(=O)[nH]c(=O)n(CCC(=O)O)c1=O	-6	-16	-10	24*	10	12	-2	-7
CCc1ccc(Nc2n[n+](-c3ccccc3)c(-c3c(Cl)cccc3Cl)s2)cc1	92*	103*	93*	45*	36	59*	60*	73*
CCc1ccc(/C=C/C(=O)c2cc(Br)ccc(=O)c2O)cc1	32	-17	-7	-10	15	27	nt	nt
O=C(NN=Cc1ccc(O)cc1O)c1ccccc1NS(=O)(=O)c1cccs1	-23	-9	-5	nt	12	4	nt	nt
COc1cccc(NS(=O)(=O)NC(=O)c2c(C)[nH]c3ccccc23)c1	-12	-22	-16	0	6	0	nt	nt
C/C(=N\NC(=O)c1nnn(-c2nonc2N)c1C)c1ccc(OCc2ccccc2)cc1	-19	-14	-16	39*	7	2	-1	8
Cc1ccc(Cn2c(=N)c(C(=O)NC3CCCCC3)cc3c(=O)n4ccccc4nc32)cc1	-24	-33	-19	14	9	0	nt	nt
O=C(NC1=NCCS1)c1ccc(Cl)cc1	-7	2	2	10	15	5	nt	nt
O=C(NCCc1ccccn1)c1c(-c2ccccc2)sc2ccccc12	31	-5	-16	nt	21	11	nt	nt
SMILES	TAAR1 antag	OX1R antag-1	CHO parental Ca	GPR7 antag	OX1R antag-2	TAAR1 agonist	GPR7 antag conf	MCHR1 antagonist
CCS(=O)(=O)N1CCC(C(=O)Nc2cccc(F)c2)CC1	1	-2	6	-9	8	5	nt	nt
Cc1ccc(N(C(=O)c2csnn2)C(C(=O)NC2CCCC2)c2ccncc2)c(C)c1 (stereo unspecified)	-7	-16	-14	41*	13	6	-7	-7
CC(=O)N(C)C[C@@H]1Oc2cc(Br)ccc2S(=O)(=O)N([C@H](C)CO)C[C@@H]1C	-7	nt	nt	nt	nt	7	nt	nt
Cc1ccc(/C=N/Nc2nc(N3CCCCC3)nc(N3CCCCC3)n2)o1	10	-28	-34	-9	30	0	nt	nt
O=C(c1nnsc1S(=O)c1ccc(Cl)cc1)N1CCOCC1 (stereo unspecified)	24	nt	nt	25*	nt	15	37*	92*
CC(C)C[C@@H]1COc2cc(NC3CC3)ccc2S(=O)(=O)N1	-5	nt	nt	nt	nt	-1	nt	nt
CCOC(=O)[C@]12CCCC=C1N(Cc1ccc(Cl)cc1Cl)C(=O)[C@H](CC(=O)N1CCC(c3ccccc3)CC1)C2	-53	nt	nt	nt	nt	-1	nt	nt
COc1ccc(-c2nnc(NC(=O)CS(=O)(=O)c3ccc(F)cc3)o2)c(OC)c1	-20	-7	-23	nt	26	1	nt	nt
CN1CCN(C(=S)c2cn(CCOc3ccccc3)c3ccccc23)CC1	-6	-18	-16	27*	16	4	20	11
CN(C)c1ccc(N=Nc2ccccc2C(=O)OCC(=O)N(C)C2CCCCC2)cc1	-29	-18	55*	25*	37	2	31*	76*
C[C@@H]1CN([C@@H](C)CO)C(=O)CCCn2cc(nn2)CO[C@H]1CN(C)C(=O)Nc1ccc(C(F)(F)F)cc1	6	nt	nt	nt	nt	4	nt	nt
O=C(C1COc2ccccc2O1)N1CCN(c2ccc(C(F)(F)F)cn2)CC1 (stereo unspecified)	-4	-15	-17	nt	7	10	nt	nt
O=C(NC(NC(=S)Nc1ccccc1)C(Cl)(Cl)Cl)c1cccc(Cl)c1 (stereo unspecified)	34	37	-1	34*	39	12	47*	54*
CCOc1cc(OCC)cc(C(=O)NCc2ccco2)c1	-17	2	-6	-13	6	0	nt	nt
Cc1cccc2[nH]c(SCC(=O)N3CCOCC3)nc12	-3	0	-7	-6	13	6	nt	nt
Fc1ccccc1Nc1nc2c(s1)CCc1ccccc1-2	nt	nt	nt	-11	nt	nt	nt	nt
